From ChEMBL document CHEMBL1255469, “In vitro activity of a new isothiazoloquinolone, ACH-702, against Mycobacterium tuberculosis and other mycobacteria” (2010)
Values after ≈ are worked out from the molar mass of the structure shown.

Key:
Format in all cases: functional
[1] = tested on: Mycobacterium tuberculosis; assay: Antimicrobial activity against isoniazid and rifampin-susceptible Mycobacterium tuberculosis clinical isolates after 7 days by broth microdilution assay; details: 168 h
Outline: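 Alamar Blue broth microdilution in 7H9GC broth (Middlebrook 7H9 base, glycerol, Casitone, 10% OADC). Drug stock 1 mg/ml in 100% DMSO, diluted in broth to a final 0.03 to 8 μg/ml. M. tuberculosis H37Rv served as the susceptible-strain control. Isoniazid and rifampin resistance was assigned beforehand by the proportion method.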

[2] = tested on: Mycolicibacterium fortuitum; assay: Antimicrobial activity against Mycobacterium fortuitum clinical isolates after 7 days by broth microdilution assay; details: 168 h
[3] = tested on: Mycobacterium avium complex sp.; assay: Antimicrobial activity against Mycobacterium avium complex clinical isolates after 7 days by broth microdilution assay; details: 168 h
Outline: (§1)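 Slowly growing mycobacteria were identified by phenotype and hsp65 PCR-RFLP. MIC by CLSI broth microdilution in cation-adjusted Mueller-Hinton broth with OADC supplement at a final 10%. Final drug range 0.06 to 16 μg/ml. Read after 7 days at 35°C. S. aureus ATCC 29213 was run as a quality control with each plate lot.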

Staphylococcus aureus = assay: Antimicrobial activity against Staphylococcus aureus ATCC 29213 after 72 hrs by broth microdilution assay; details: ATCC 29213, 72 h
Mycobacterium gordonae = assay: Antimicrobial activity against Mycobacterium gordonae after 7 days by broth microdilution assay; details: 168 h; outline: as §1
Mycobacterium kansasii = assay: Antimicrobial activity against Mycobacterium kansasii after 7 days by broth microdilution assay; details: 168 h; outline: as §1
[4] = tested on: Mycobacteroides abscessus; assay: Antimicrobial activity against Mycobacterium abscessus clinical isolates after 7 days by broth microdilution assay; details: 168 h
Mycobacteroides chelonae = assay: Antimicrobial activity against Mycobacterium chelonae clinical isolates after 7 days by broth microdilution assay; details: 168 h

SMILES: COc1c(N2CC[C@@H](C(C)(C)N)C2)c(F)cc2c(=O)c3c(=O)[nH]sc3n(C3CC3)c12
- MIC50 [1]: 0.0625 µg/mL (≈ 0.145 µM)
- MIC90 [1]: 0.125 µg/mL (≈ 0.289 µM)
- MIC50 [2]: ≤ 0.0625 µg/mL
- MIC90 [2]: ≤ 0.0625 µg/mL
- MIC50 [3]: 0.25 µg/mL (≈ 0.578 µM)
- MIC90 [3]: 4 µg/mL (≈ 9.25 µM)
- MIC (Staphylococcus aureus): ≤ 0.06 µg/mL
- MIC (Mycobacterium gordonae): 0.12 µg/mL (≈ 0.277 µM)
- MIC (Mycobacterium kansasii): 0.12 µg/mL (≈ 0.277 µM)
- MIC [4]: 16 µg/mL (≈ 37 µM)
- MIC (Mycobacteroides chelonae): 8 µg/mL (≈ 18.5 µM)
